For experiment [1], the target named is T1, NAD-dependent protein deacetylase sirtuin-1 (Homo sapiens) (UniProt Q96EB6).
T1 sequence (whole entry): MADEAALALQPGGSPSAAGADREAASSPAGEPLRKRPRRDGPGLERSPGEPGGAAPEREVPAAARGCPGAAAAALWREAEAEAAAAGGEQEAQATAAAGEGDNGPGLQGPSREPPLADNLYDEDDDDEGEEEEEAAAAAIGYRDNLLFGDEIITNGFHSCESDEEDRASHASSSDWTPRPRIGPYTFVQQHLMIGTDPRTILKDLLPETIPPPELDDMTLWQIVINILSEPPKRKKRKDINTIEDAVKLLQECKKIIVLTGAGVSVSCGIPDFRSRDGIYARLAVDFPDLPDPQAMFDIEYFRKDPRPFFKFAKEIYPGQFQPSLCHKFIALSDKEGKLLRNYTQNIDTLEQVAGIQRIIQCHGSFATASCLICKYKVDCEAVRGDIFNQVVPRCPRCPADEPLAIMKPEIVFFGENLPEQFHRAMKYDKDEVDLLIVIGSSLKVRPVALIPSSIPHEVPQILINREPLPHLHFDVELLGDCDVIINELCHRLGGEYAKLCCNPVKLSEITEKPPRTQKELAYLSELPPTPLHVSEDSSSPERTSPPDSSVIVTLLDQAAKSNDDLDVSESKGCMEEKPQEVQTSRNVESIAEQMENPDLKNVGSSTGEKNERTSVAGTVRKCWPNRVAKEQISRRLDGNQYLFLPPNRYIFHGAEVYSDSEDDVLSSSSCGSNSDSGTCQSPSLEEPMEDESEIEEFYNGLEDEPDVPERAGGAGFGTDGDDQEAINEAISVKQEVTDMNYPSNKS
As to the kind of experiment: Activation of SIRT1 expressed in HEK293 cells assessed as reduction in p53 transcriptional activity incubated for 12 hrs by luciferase reporter gene assay. In kind it is cell-based. Put shortly: (§1)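 HEK293 cells in DMEM with 10% FBS, plated at 10^5 cells/well. After 24 h, PEI-transfected with PG13-luc (wt p53 sites), myc-p53, flag-SIRT1 and RSV-β-gal. Treated 24 h post-transfection for 12 h. Luciferase normalized to internal control. Triplicate experiments, mean ± SD.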
(Reporter assays use an easily measured gene product as a stand-in for the process of interest.)

The target in experiment [2] is T1, NAD-dependent protein deacetylase sirtuin-1 (Homo sapiens). Nature of the experiment: Activation of SIRT1 expressed in HEK293 cells assessed as increase in enzyme deacetylation activity at 10 uM using acetylated p53 substrate and NAD+ by bioluminescence assay. In kind it is cell-based. Put shortly: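 Enzyme–compound premix 10 min, then substrate/NAD+ added and run 2 h. Quenched with LDH reagent containing nicotinamide for 1 h. Read by luciferase/FMN-oxidoreductase/decanal luminescence within 15 min. DMSO reaction as positive control, no-enzyme as blank.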

Experiment [3] shares this target. As to the kind of experiment: Activation of SIRT1 expressed in HEK293 cells assessed as increase in enzyme deacetylation activity pre-incubated for 10 mins before addition of acetylated p53 peptide substrate and NAD+ by NAD+/NADH assay. It counts as cell-based. Put shortly:
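Cell-free SIRT1 (0.1 U/mL) with 10 μM NAD+ and 20 μM Ac-p53 peptide in Tris/Cl pH 8.0, NaCl, KCl, MgCl2, BSA buffer. Enzyme–compound premix 10 min at room temperature, then 6 h at ambient temperature. Stopped with NAD/NADH recycling enzyme mix containing 1 mM nicotinamide; absorbance read after 2 h. DMSO and no-enzyme controls.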

Experiment [4] shares this target. Nature of the experiment: Activation of SIRT1 expressed in HEK293 cells assessed as reduction in p53 transcriptional activity at 10 uM incubated for 12 hrs by luciferase reporter gene assay. In kind it is cell-based. A digest of the protocol:
as §1

The target is the same in experiment [5]. Nature of the experiment: Activation of SIRT1 expressed in HEK293 cells assessed as increase in NAD to NADH ratio at 20 uM after 12 hrs by NAD+/NADH assay.

The source made the active and inactive calls. No cut-off for these calls is given here. A value given as a limit tells only on which side of the number the result lay.

Consider `COc1cc2ccc(=O)oc2c(OC)c1OC[C@@H](O)[C@](C)(O)CC[C@H]1OC1(C)C`, for which the Activity entry is “Dose-dependent effect” in experiment [1], “Dose-dependent effect” in experiment [3] and greater than 50% in experiment [5]. The result in experiment [2] and in experiment [4] was Active.

Take `COc1cc2ccc(=O)oc2c(OC)c1OC/C=C(\C)CCC=C(C)C`: the results for the Activity entry in experiment [1], in experiment [3] and in experiment [5] were “Dose-dependent effect”, “Dose-dependent effect” and greater than 50%, respectively. The result in experiment [2] and in experiment [4] was Active.

Consider `COc1cc2ccc(=O)oc2c(OC)c1OC[C@H](O)[C@@H](C)[C@@H]1O[C@H]1C=C(C)C`, for which the figures for the Activity entry in experiment [1], in experiment [3] and in experiment [5] were “Dose-dependent effect”, “Dose-dependent effect” and greater than 50%, respectively. The result in experiment [2] and in experiment [4] was Active.

In the case of `COc1cc2ccc(=O)oc2c(OC)c1OC[C@@H](O)[C@](C)(O)CCC=C(C)C`, the Activity result in experiment [1] is “Dose-dependent effect”; in experiment [3] it was “Dose-dependent effect”; in experiment [5], greater than 50%. The outcome in experiment [2] and in experiment [4] was Active.

The record behind these values is ChEMBL document CHEMBL2069229, “Terpenylated coumarins as SIRT1 activators isolated from Ailanthus altissima” (J Nat Prod, 2012).
